# From PubChem
# B2AR ag: beta2AR agonists driving receptor internalization, primary screen, cell-based, FAP fluorogen, flow cytometry. Beta-2 adrenergic receptor (Homo sapiens), P07550. Am2.2-beta2AR cells. response, % (no concentration beside the values). 340,000 tested, 0.43% active;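 active = response above a set limit, near 3 SD of response in nonfluorescent compounds, cut at about 42% in these data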
# NOD2 RIPK2 PPI: NOD2-RIPK2 binding disruptors in cells, primary screen, fluorescence, CHO cells, BLA complementation. Receptor-interacting serine/threonine-protein kinase 2 (Homo sapiens), O43353. CCF4 ratio. inhibition, % at 4.98 µM. 360,000 tested, 0.38% active. AID 624267, 2012; in the data active = inhibition above about 21%;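 note: 0% = vehicle only and 100% = reference blocker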
# Dynein transport: inhibitors of GR-EGFP nuclear translocation, primary screen, dynein cargo transport inhibitor project, imaging, high-content, 3617.4 mouse cells; z-score, hits read low; AID 1381, 2008; 220,000 tested, 0.47% active; test concentration mostly 20 µM; stimulated with dexamethasone, 1 µM; active compounds read low;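 active = plate z-score of nuclear minus cytoplasmic receptor signal below a set negative limit, without overly bright fluorescence or cell loss, cut at about -3.5 in these data, passing the limit was not always enough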;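 note: z-score of nuclear minus cytoplasmic ring GR-EGFP intensity difference per well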
#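 Also added: dexamethasone, 1.0 µM final. Medium: tet-free, stripped-serum medium. Detection: fixed, Hoechst-stained cells imaged at 10x for EGFP. Read-out: nuclear-to-cytoplasmic GR-EGFP distribution per well. Times: induction 48 h, compound 1 h, agonist 30 min.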
# TLR9-MyD88 inh: inhibitors of TLR9-MyD88 association in cells, primary screen, cell-based, CHO, BLA complementation, fluorescence. CCF4 FRET ratio. Toll-like receptor 9 (Homo sapiens) + Myeloid differentiation primary response protein …. inhibition, % at 4.98 µM. 340,000 tested, 0.21% active;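 active = inhibition above the mean over all tested compounds plus 3 SD, cut at about 21% in these data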;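 note: 0% = DMSO only wells and 100% = clavulanate BLA inhibitor control wells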
# ABHD5 PLIN5 PPI: ABHD5-PLIN5 interaction inhibitors, primary screen, cell lysate, split luciferase complementation, luminescence | Split G. princeps luciferase complementation, 4 h | 360,000 tested, 0.78% active | inhibition, % at 4 µM | Perilipin-5 (Homo sapiens) + 1-acylglycerol-3-phosphate O-acyltransferase ABHD5 (Homo …;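 active = inhibition above the mean inhibition across every tested compound plus 3 SD, cut at about 22% in these data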;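 note: 0% = DMSO only wells and the 100% control is not disclosed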
# TLR4-MyD88 BLA: inhibitors of TLR4-MyD88 association in cells, primary screen, cell-based, HeLa CL3-4, BLA complementation, FRET ratio. AID 861, 2007. 200,000 tested, 0.18% active. inhibition, % at 8.4 µM. HeLa CL3-4 TLR4/MyD88 BLA complementation. Toll-like receptor 4 (Homo sapiens) + Myeloid differentiation primary response protein …; in the data active = inhibition above about 25%;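 note: 0% = vehicle and 100% = reference inhibitor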
# Target sequence (O00206 whole entry, looked up): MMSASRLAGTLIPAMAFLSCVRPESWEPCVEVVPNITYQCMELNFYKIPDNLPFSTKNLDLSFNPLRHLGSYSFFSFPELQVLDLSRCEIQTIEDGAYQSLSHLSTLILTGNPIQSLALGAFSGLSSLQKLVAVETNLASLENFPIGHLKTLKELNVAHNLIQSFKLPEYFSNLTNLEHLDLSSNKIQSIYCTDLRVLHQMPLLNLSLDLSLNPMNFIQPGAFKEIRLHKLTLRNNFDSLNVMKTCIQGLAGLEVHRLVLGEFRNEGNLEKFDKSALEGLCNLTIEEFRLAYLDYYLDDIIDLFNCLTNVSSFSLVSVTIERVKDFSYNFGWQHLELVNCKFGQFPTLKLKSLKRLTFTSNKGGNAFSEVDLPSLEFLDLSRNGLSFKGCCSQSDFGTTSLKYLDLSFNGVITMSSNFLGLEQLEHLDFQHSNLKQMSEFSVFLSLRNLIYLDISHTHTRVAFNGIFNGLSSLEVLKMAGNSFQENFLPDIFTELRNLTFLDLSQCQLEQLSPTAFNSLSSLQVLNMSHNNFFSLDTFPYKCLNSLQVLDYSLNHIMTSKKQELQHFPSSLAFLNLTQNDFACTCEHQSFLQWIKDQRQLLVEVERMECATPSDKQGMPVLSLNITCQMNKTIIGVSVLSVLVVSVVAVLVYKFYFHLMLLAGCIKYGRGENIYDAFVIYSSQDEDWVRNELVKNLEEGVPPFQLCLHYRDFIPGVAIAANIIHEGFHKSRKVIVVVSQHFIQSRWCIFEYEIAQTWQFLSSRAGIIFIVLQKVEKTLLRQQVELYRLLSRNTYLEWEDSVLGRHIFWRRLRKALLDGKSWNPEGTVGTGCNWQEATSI
# Target sequence (Q99836 whole entry, looked up): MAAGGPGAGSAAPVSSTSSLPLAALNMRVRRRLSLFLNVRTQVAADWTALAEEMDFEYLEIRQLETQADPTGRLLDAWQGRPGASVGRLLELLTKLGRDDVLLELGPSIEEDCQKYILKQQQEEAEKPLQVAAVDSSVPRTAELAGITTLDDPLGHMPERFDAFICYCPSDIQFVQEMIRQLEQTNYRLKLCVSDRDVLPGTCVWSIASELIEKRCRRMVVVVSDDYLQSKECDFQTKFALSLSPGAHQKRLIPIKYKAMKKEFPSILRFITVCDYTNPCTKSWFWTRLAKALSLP
# TLR4 MyD88 cnf: TLR4-MyD88 association inhibitors, retest, confirmation, cell-based, HeLa CL3-4, BLA complementation, FRET ratio. inhibition, % at 8.4 µM. 350 tested, 50% active. CCF4 FRET ratio. shares compounds with TLR4-MyD88 BLA;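 active = mean inhibition across three repeat runs above about 25% carried over from the earlier screen, limit read from the data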;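 note: plate controls were DMSO only for no effect and clavulanic acid blocking BLA at full dose for full effect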
# BLA inh HeLa: counter-screen for TLR4-MyD88 inhibitors: beta-lactamase reporter inhibitors; inhibition, % at 8.4 µM; shares compounds with TLR4-MyD88 BLA; HeLa BLA reporter, CCF4 FRET ratio; 350 tested, 63% active;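 active = mean inhibition over three repeats above about 26% taken from the earlier screen, limit read from the data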;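 note: HeLa cells stably expressing beta-lactamase reporter as counterscreen for TLR4-MyD88 inhibitors; 0% = DMSO and 100% = clavulanic acid full inhibition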
# Dynein confirm: dynein cargo transport inhibitors, GR-EGFP translocation, confirmation, imaging, high-content imaging, GR-EGFP cells; calls only at 20 µM; shares compounds with Dynein transport; 1,000 tested, 69% active; 3617.4 GR-EGFP nuclear translocation imaging, dexamethasone-induced;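 active = inhibition of receptor movement into the nucleus at or above a set limit in both runs, with normal cell brightness and cell count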;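 note: dexamethasone at 1 µM final in well for 30 min; nuclear minus cytoplasmic GR-EGFP mean intensity difference in channel 2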
# TLR9-MyD88 conf: TLR9-MyD88 association inhibitors, retest, confirmation, cell-based, CHO, BLA complementation, fluorescence, triplicate; 680 tested, 51% active; AID 540250, 2011; shares compounds with TLR9-MyD88 inh; inhibition, % at 4.98 µM; CCF4 FRET ratio;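 active = mean inhibition across three repeats above about 21% taken from the earlier screen, limit read from the data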;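 note: blue over green emission ratio reports constitutive TLR9 MyD88 association via BLA complementation; 0% = DMSO vehicle wells and 100% = clavulanate BLA inhibitor wells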
# BLA counter-1: beta-lactamase reporter inhibitors in CHO cells, artefact control for TLR9-MyD88 binding inhibitor project, cell-based, fluorescence | 680 tested, 7% active | inhibition, % at 4.98 µM | shares compounds with TLR9-MyD88 inh | AID 540251, 2011 | CHO-BLA cells, CCF4 FRET ratio, BLA reporter;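 active = mean inhibition above a 50% cutoff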;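 note: counterscreen of TLR9-MyD88 hits on CMV-driven BLA in CHO-K1 cells; 0% = DMSO alone and 100% = clavulanate blocking BLA; higher means less blue over green ratio so more BLA blockade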
# TLR9 CHO tox: CHO cell viability loss – luminescence, single concentration, cytotoxicity control for TLR9-MyD88 binding inhibitor project; AID 588336, 2011; TLR9-MyD88 CHO cells cytotoxicity; 680 tested, 39% active; inhibition, % at 4.98 µM; shares compounds with TLR9-MyD88 inh; in the data active = inhibition above about 11%
# NOD2 RIPK2 conf: NOD2-RIPK2 binding disruptors, retest, confirmation, fluorescence, CHO cells, BLA complementation, triplicate | inhibition, % at 4.98 µM | 1,200 tested, 70% active | CCF4 FRET | AID 624370, 2012 | shares compounds with NOD2 RIPK2 PPI;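 active = mean inhibition across replicates above a set limit taken from the earlier primary screen, cut at about 21% in these data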;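 note: 0% = DMSO-only wells and the high end = clavulanate BLA-blocked wells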
# BLA counter-2: NOD2-RIPK2 counterscreen BLA reporter activity | shares compounds with NOD2 RIPK2 PPI | CHO BLA reporter, CCF4 FRET ratio | inhibition, % at 4.98 µM | 1,200 tested, 57% active;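 active = mean inhibition above the low-control mean inhibition plus three low-control SD, cut at about 11% in these data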;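 note: 0% = DMSO only wells and 100% = clavulanate high control wells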
# * = called active by the depositor; nt = no result shown; + = active, no number. Most compounds without a hit are left out; they make up all but 1.6% or so of the library.
SMILES,B2AR ag,NOD2 RIPK2 PPI,Dynein transport,TLR9-MyD88 inh,ABHD5 PLIN5 PPI,TLR4-MyD88 BLA,TLR4 MyD88 cnf,BLA inh HeLa,TLR9-MyD88 conf,BLA counter-1,TLR9 CHO tox,NOD2 RIPK2 conf,BLA counter-2,others
COc1ccc(/C=C/C(=O)c2cc(Br)ccc2O)cc1OC,-12,-11,-0.37,-7,1,-2,nt,nt,nt,nt,nt,nt,nt,
CCCCNC(=O)COC(=O)c1c2c(nc3ccccc13)/C(=C/c1cccs1)CC2,11,52*,-0.74,48*,5,56*,50*,83*,43*,46,6,67*,77*,
Cc1nc(N)[nH]c(=O)c1CCCNc1ccc(CCC2(CCl)OCCO2)cc1,8,-13,nt,-18,-1,nt,nt,nt,nt,nt,nt,nt,nt,
COc1cc2c3nnc(-c4ccc(F)cc4)c-3cn(Cc3cccc(C)c3)c2cc1OC,-1,55*,2.3,41*,3,44*,14,60*,26*,44,-2,73*,75*,
CCOC(=O)/C=C/C(=O)OCC(=O)Nc1cccc(Cl)c1Cl,6,-7,-0.19,-2,7,-10,nt,nt,nt,nt,nt,nt,nt,
COc1ccc(/C=C/C(=O)c2ccc(O)cc2)cc1COc1ccc(F)cc1,11,1,-0.0039,9,6,7,nt,nt,nt,nt,nt,nt,nt,
COc1ccc(C(=O)c2sc3nc(-c4ccccc4)ccc3c2N)cc1,-179,50*,-0.82,40*,-10,47*,52*,86*,52*,53*,6,73*,79*,
Cc1nn(C)c(C)c1N1C(=O)c2cccc3c(Br)ccc(c23)C1=O,12,56*,2.6,48*,0,66*,52*,92*,29*,33,6,51*,42*,
CC(C)(C(=O)N1CCC1(C)C(=O)NS(=O)(=O)c1ccc(Cl)s1)c1ccccc1 (configuration not stated),nt,-4,nt,nt,-23,nt,nt,nt,nt,nt,nt,nt,nt,
Cc1cc(NC(=O)COC(=O)c2cc(S(=O)(=O)N(C)C)ccc2Cl)no1,-4,-9,nt,1,-4,nt,nt,nt,nt,nt,nt,nt,nt,
Nc1ccc(/C=C/C(=O)c2cccs2)cc1,7,30*,3.5,23*,13,25*,17,37*,9,11,-3,40*,34*,
COCCNc1nc(-c2ccc(OC)cc2C)c2sc(-c3ccccc3)cc2n1,nt,4,nt,nt,-3,nt,nt,nt,nt,nt,nt,nt,nt,
Cc1nn(C)c(C)c1N1C(=O)c2cccc3c(N)ccc(c23)C1=O,-23,34*,-0.57,29*,-2,29*,20,44*,15,19,3,44*,44*,
CC(C)Cc1ccc(S(=O)(=O)N2CCOCC2)cc1,-2,-7,-0.31,-5,-2,-7,nt,nt,nt,nt,nt,nt,nt,
O=C1c2cccc3c(O)ccc(c23)C(=O)N1Cc1ccccc1,10,42*,-0.86,26*,-28,32*,11,34*,nt,nt,nt,46*,56*,
Cc1ccc(S(=O)(=O)N2CC(CO)=CCC2c2ccccc2)cc1 (configuration not stated),nt,0,nt,nt,-3,nt,nt,nt,nt,nt,nt,nt,nt,
CC1CCC(C(C)C)C(OC(=O)Cn2c(-c3ccc(Br)cc3)[n+](C)c3ccccc32)C1 (configuration not stated),15,-14,0.65,4,17,-4,nt,nt,nt,nt,nt,nt,nt,
Clc1ccc(-c2nc3cnccn3c2NC2CCCC2)cc1,5,25*,-0.22,24*,-8,32*,10,22,15,15,-1,34*,34*,
COCCNC(=O)C1(C)CCCN(CCSc2ccccc2)C1 (configuration not stated),nt,2,nt,nt,5,nt,nt,nt,nt,nt,nt,nt,nt,
CN(CC(=O)N1CCCCC1)S(=O)(=O)c1ccc(Cl)cc1,-3,-2,-0.45,0,-5,-4,nt,nt,nt,nt,nt,nt,nt,
COc1cc2c3nnc(-c4ccc(F)cc4)c-3cn(Cc3ccc(C)cc3)c2cc1OC,-309,51*,-0.16,27*,0,48*,26*,81*,59*,61*,8,84*,86*,
N#C/C(=C\c1cn(Cc2ccc(F)cc2)c2ccccc12)C(=O)NCc1ccco1,-4,31*,-0.26,78*,6,63*,73*,100*,nt,nt,nt,82*,85*,
Cc1ncc(CN2CCCC(C(=O)Nc3ccc(-c4ccco4)cc3)C2)n1C (configuration not stated),4,-5,nt,3,12,nt,nt,nt,nt,nt,nt,nt,nt,
CNC(=O)NC(=O)C(C)OC(=O)c1c2c(nc3ccccc13)/C(=C/c1cccs1)CC2 (configuration not stated),5,56*,-0.045,51*,5,51*,55*,85*,51*,63*,11*,72*,81*,
Cc1ccsc1-c1cc2nc(NCCCN(C)C)n(C)c(=O)c2s1,nt,-5,nt,nt,3,nt,nt,nt,nt,nt,nt,nt,nt,
